Results: ChEMBL document CHEMBL2346636, “Synthesis and biological evaluation of substituted imidazoquinoline derivatives as mPGES-1 inhibitors” (Bioorg Med Chem, 2013)
pIC50: −log10 of the molar value.

What was measured:
[1] = Stability of the compound in NaOH/THF at room temperature; format: physicochemical
Method in brief: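 SEM-protected compound in 1 M NaOH (10 equiv) in THF at room temperature. Deprotection was monitored for up to 12 h.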

[2] = Half life of the compound in TBAF/THF under reflux
[3] = Half life of the compound in TFA at room temperature; format: physicochemical
Method in brief: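 SEM- and Boc-protected compounds in TFA (100 equiv) at room temperature. Deprotection was monitored and reported as the time to half-conversion (T1/2) and the time to full conversion.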

[4] = Half life of the compound in NaOH/THF/MeOH at room temperature; format: physicochemical
Method in brief: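 Boc-protected compound in 1 M NaOH (10 equiv) in THF/MeOH at room temperature. Deprotection was followed and reported as T1/2 (half-deprotection time) and the time to complete deprotection.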

[5] = Half life of the compound in HCl/THF at room temperature; format: physicochemical
Method in brief: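 Boc-protected compound in 4 M HCl (10 equiv) in THF at room temperature. Deprotection was followed over time and reported as the time to half-conversion (T1/2) and the time to completion.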

[6] = target: T1, Prostaglandin E synthase (Homo sapiens, UniProt O14684); experiment: Inhibition of mPGES1 (unknown origin) transfected in HEK293 cells co-expressing COX1 using arachidonic acid as substrate assessed as inhibition of PGE2 production incubated for 30 mins prior to arachidonic acid addition measured after 60 mins by HTRF assay; format: cell-based
T1 sequence (O14684 whole entry): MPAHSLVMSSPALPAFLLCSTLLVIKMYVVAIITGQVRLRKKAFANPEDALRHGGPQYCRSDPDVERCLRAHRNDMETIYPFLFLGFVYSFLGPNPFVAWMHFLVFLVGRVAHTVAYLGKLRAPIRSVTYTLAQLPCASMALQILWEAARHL
Method in brief: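 Enzyme source was microsomes from HEK293 cells co-transfected with mPGES-1 and COX-1, in 100 mM Tris-HCl pH 8.0 with 5 mM EDTA, 1 mM GSH, phenol and hematin. Compound was added in DMSO (final 1%) and preincubated 30 min at room temperature. Arachidonic acid in 0.1 M KOH started the reaction, which ran 60 min at room temperature. It was stopped with 1 M HCl, neutralized with 1 M NaOH, and PGE2 was quantified by HTRF.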

SMILES	pIC50 [6]	other results
Cn1c(=O)c2c(nc(-c3ccccc3Cl)n2COCC[Si](C)(C)C)c2ccc(Br)cc21		Stability [1]: Stable; half-life [2]: 30 min; half-life [3]: < 5 min
Cn1c(=O)c2c(nc(-c3ccccc3Cl)n2C(=O)OC(C)(C)C)c2ccc(Br)cc21		half-life [4]: 15 min; half-life [5]: 30 min; half-life [3]: < 5 min
Nc1nc2cc(Br)ccc2c2[nH]c(-c3ccccc3Cl)nc12	5.97	
CNc1nc2cc(Br)ccc2c2nc(-c3ccccc3Cl)[nH]c12	6.20	
CN(C)c1nc2cc(Br)ccc2c2[nH]c(-c3ccccc3Cl)nc12	6.41	
S=c1[nH]c2cc(Br)ccc2c2nc(-c3ccccc3Cl)[nH]c12	7.08	
CSc1nc2cc(Br)ccc2c2nc(-c3ccccc3Cl)[nH]c12	7.51	
CCSc1nc2cc(Br)ccc2c2[nH]c(-c3ccccc3Cl)nc12	7.23	
Cn1c(=O)c2[nH]c(-c3ccccc3Cl)nc2c2ccc(Br)cc21	7.07	
CCn1c(=O)c2[nH]c(-c3ccccc3Cl)nc2c2ccc(Br)cc21	6.97	
O=c1c2[nH]c(-c3ccccc3Cl)nc2c2ccc(Br)cc2n1Cc1ccccc1	6.65	
Cn1c(-c2ccccc2Cl)nc2c(=O)[nH]c3cc(Br)ccc3c21	< 5.00	
Cn1c(-c2ccccc2Cl)nc2c3ccc(Br)cc3[nH]c(=O)c21	5.01	
O=c1[nH]c2cc(Br)ccc2c2nc(-c3ccccc3Cl)n(Cc3ccccc3)c12	< 5.00	
Cn1c(-c2ccccc2Cl)nc2c3ccc(Br)cc3n(C)c(=O)c21	< 5.00	
